aDG glyco act: activators of alpha-DG glycosylation, primary screen, uHTS, Pro5-aDG cells, AlphaScreen. alpha-DG glycosylation AlphaScreen (IIH6); 0% Pro5, 100% B10-LARGE cell signal. activation, % at 10 µM. 360,000 compounds, 0.22% hits;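 active means activation of at least 8% versus controls, or a plate z-score of at least 8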;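 further: Pro5 are CHO cells carrying HIG-tagged alpha-DG that lacks glycosylation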
ADAM17 inh: ADAM17 inhibitors, primary screen, biochemical, QFRET; Disintegrin and metalloproteinase domain-containing protein 17 (Homo sapiens), P78536; recombinant ADAM17, EDANS/DABCYL FRET peptide cleavage; inhibition, % at 6.95 µM; 370,000 compounds, 0.83% hits;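 active means inhibition above the mean of compounds lying between control limits plus 3 SD, set per campaign, cut at about 8.5% in these data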;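 further: 0% = DMSO-only wells as the low control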
Lipid droplet: inhibitors of hepatocyte lipid droplet formation, primary screen, imaging, high-throughput imaging, BODIPY stain. inhibition, % at 6.5 µM. AID 1656, 2009. AML12 mouse hepatocytes, oleate lipid droplets. 240,000 compounds, 0.4% hits;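 active means lipid droplet intensity inhibited by at least 50%, with more than 500 cells counted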
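Technique: fluorescence imaging, 20x objective, two fields per well / Assay system: AML12 hepatocytes (mouse) / Measure: % inhibition of lipid droplet signal / Doses: 6.5 µM single-point dosing / Incubation: overnight exposure / Reagent: 100 µM oleic acid challenge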
V-ATPase pHluor: regulators of yeast V-ATPase proton pumping, primary screen, pHLuorin cytosolic pH fluorescence; S. cerevisiae; response, % at 10 µM; 350,000 compounds, 0.37% hits; AID 504577, 2011; in the data active means response mostly above about 7.3%, no sharp cut-off; inactive means mostly below about 5.4%; further: actives read high
MPTP block: mitochondrial permeability transition pore inhibitors, primary screen, biochemical, isolated mouse mitochondria, absorbance; Ca2+ swelling absorbance, 30 min; 360,000 compounds, 1.4% hits; inhibition, % at 10 µM;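 active means inhibition of 50% or more, scaled per plate between neutral and stimulator controls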;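 further: 0% = DMSO wells given calcium and 100% = 1 mM EGTA wells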
ADAM10 inh: human ADAM10 inhibitors, primary screen, biochemical, QFRET, HTS; Disintegrin and metalloproteinase domain-containing protein 10 (Homo sapiens), O14672; recombinant ADAM10, EDANS/DABCYL FRET peptide cleavage, 3 h; inhibition, % at 7 µM; 370,000 compounds, 0.62% hits; AID 720582, 2013;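 active means inhibition above a per-campaign cutoff equal to the mean of compounds falling between control-based bounds plus 3 SD, cut at about 20% in these data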;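 further: 0% = DMSO wells while the 100% control is not disclosed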
Target sequence (O14672 214-748 limits assumed): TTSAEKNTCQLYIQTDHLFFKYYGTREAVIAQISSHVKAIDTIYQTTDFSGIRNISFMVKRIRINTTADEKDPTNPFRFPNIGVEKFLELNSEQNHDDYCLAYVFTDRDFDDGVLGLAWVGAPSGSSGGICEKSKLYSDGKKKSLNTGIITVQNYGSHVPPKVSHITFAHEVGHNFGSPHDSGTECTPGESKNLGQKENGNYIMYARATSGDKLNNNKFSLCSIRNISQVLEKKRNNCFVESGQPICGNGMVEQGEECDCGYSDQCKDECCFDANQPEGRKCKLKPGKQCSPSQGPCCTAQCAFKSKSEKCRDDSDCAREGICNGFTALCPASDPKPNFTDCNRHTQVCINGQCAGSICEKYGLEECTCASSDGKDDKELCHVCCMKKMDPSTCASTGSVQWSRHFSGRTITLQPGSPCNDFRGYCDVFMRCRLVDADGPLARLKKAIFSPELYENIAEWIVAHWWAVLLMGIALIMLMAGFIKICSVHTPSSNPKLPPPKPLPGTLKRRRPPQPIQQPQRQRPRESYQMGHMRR
ADAM10 ctr: ADAM10 inhibitors, counter-screen for ADAM17 exosite inhibitor project, biochemical, FRET, human ADAM10 | shares compounds with ADAM17 inh | recombinant ADAM10, EDANS/DABCYL FRET peptide cleavage, 3 h | inhibition, % at 6.95 µM | 2,900 compounds, 47% hits | AID 743256, 2014;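 active means mean inhibition over the triplicate runs exceeds the activity threshold set in the earlier primary screen, cut at about 20% in these data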;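 further: 0% = DMSO wells and 100% = marimastat wells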
ADAM17 confirm: ADAM17 inhibitors, hit retest, confirmation, biochemical, QFRET peptide cleavage | shares compounds with ADAM17 inh | recombinant ADAM17, EDANS/DABCYL QFRET peptide cleavage | inhibition, % at 6.95 µM | 2,900 compounds, 65% hits;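 active means mean inhibition across replicates above the hit cutoff set in the primary screen, cut at about 8.5% in these data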;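 further: 0% = DMSO wells and 100% = marimastat wells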
* marks the source's active call; other numbers are inactive results; . = not tested or not shown; ! = not confirmed by another sample. This is a sample that favours compounds with a hit; in the whole collection about 3.1% have one here.

SMILES	aDG glyco act	ADAM17 inh	Lipid droplet	V-ATPase pHluor	MPTP block	ADAM10 inh	ADAM10 ctr	ADAM17 confirm
Cc1ccc(NC(=O)Nc2nnc(Cc3ccc([N+](=O)[O-])cc3)s2)cc1	-0.2	0.5	-3.2	-11.3	34.4	4.6	.	.
Cc1ccc(Cn2nnc3c2-c2cc(F)ccc2S(=O)(=O)N(C(C)(C)C)C3)cc1	.	9.5*	.	.	.	18.3	23.0*	10.7*
C[C@H]1[C@@H](OC(=O)NCc2cccc(Cl)c2)CC[C@@]23CCCN2C(=O)CCC[C@@H]13	.	-5.6	.	.	.	-6.7	.	.
C[C@H](CO)N1C[C@H](C)[C@@H](CN(C)S(=O)(=O)c2ccc(F)cc2)Oc2c(NC(=O)c3ccncc3)cccc2C1=O	0.2	10.3*	.	7.8	-0.5	12.4	0.8	4.2
COC(=O)c1ccccc1NC(=O)CSc1nc(Nc2ccccc2)nc(N2CCOCC2)n1	-0.3	8.7*	-18.1	0.4	-0.7	17.8	16.3	9.1*
Cc1c(C(=O)NC(=S)Nc2ccc(NC(=O)c3cccs3)cc2)cccc1[N+](=O)[O-]	1.1	12.5*	.	-0.4	-0.4	18.4	28.6*	19.6*
Cc1ccc(S(=O)(=O)N2CCC(C(=O)Nc3ccc(S(=O)(=O)N4CCCC4)cc3)CC2)cc1	-0.2	12.8*	.	-2.6	0.7	-1.3	21.0*	11.5*
COc1cc(NC(=O)c2cc(C)on2)cc(C(=O)Nc2cccc(C(F)(F)F)c2)c1	0.5	11.8*!	30.6	4.9	17.9	16.2	33.6*	15.9*
CCSC1=C(C#N)C2(CCCCC2)C(C#N)=C(N)N1	0.2	2.8	.	2.4	-0.2	-3.9	.	.
CNS(=O)(=O)c1ccc(C(=O)NCC(=O)NCCC(c2ccccc2)c2ccccc2)cc1	0.1	9.7*	.	1.0	1.1	2.6	5.8	2.3
O=C(CSc1nnc(-c2cccs2)o1)c1ccc2c(c1)OCO2	.	-4.2	.	.	.	-6.7	.	.
Cc1[nH]c2ccc(C(=O)NCCCN(C)C3CCCCC3)cc2c1C	-0.3	8.7*	-2.1	-1.6	0.5	0.1	-49.3	-10.3
Cc1ccccc1CN1CCCCC(NC(=O)c2ccc(F)cc2F)C1=O (stereo unspecified)	.	-5.7	.	.	.	-5.5	.	.
COc1ccccc1N(Cc1ccccc1)S(=O)(=O)c1cccc(C(=O)Nc2cc(C)ccn2)c1	-0.1	9.0*	-6.1	-3.0	1.1	17.3	12.6	7.6
CCCNc1nc2c(c(=O)[nH]c(=O)n2C)n1CCC(C)C	-0.2	8.8*	.	2.0	-3.0	4.5	24.5*	13.0*
CN(C(=O)COC(=O)CCc1c[nH]c2ccccc12)C(c1ccccc1)c1ccccc1	0.0	10.8*	-4.2	1.8	-1.3	18.3	27.9*	15.1*
O=C(NCCc1ccc(F)cc1)c1ccc(Sc2ccccc2Cl)c([N+](=O)[O-])c1	.	-2.4	.	.	.	-13.6	.	.
O=C1CCCCC1C(Nc1ccc(Cl)cc1)c1ccccc1 (stereo unspecified)	0.2	10.6*	-8.0	.	-3.0	18.0	13.6	13.2*
O=C(CCc1c[nH]c2ccccc12)OCC(=O)c1ccccc1	-0.1	0.1	.	-2.5	0.2	2.5	.	.
CC(C)(C)NC(=O)CSc1nc(-c2ccc(F)cc2)cs1	-0.1	9.1*	-21.1	4.9	1.5	3.4	2.8	0.2
C=CC[C@@H](CC(=O)N[C@H](CO)Cc1ccccc1)C(=O)N[C@H](COC(=O)[C@@H](CC=C)Cc1ccc(F)cc1)Cc1c[nH]c2ccccc12	2.7	11.3*	.	2.3	0.4	24.4*	44.4*	22.0*
CC(C)Oc1ccc(C(=O)Nc2cccc(S(=O)(=O)N3CCCC3)c2)cc1	0.4	9.0*	.	3.3	-0.7	13.3	6.4	2.3
CN(Cc1ccccc1)C(=O)c1ccc(NC(=O)Cc2ccc(NC(=O)C3CCCN(C(=O)CCc4ccccc4)C3)cc2)cc1 (stereo unspecified)	0.0	9.4*	.	-1.7	1.7	11.0	20.6*	11.3*
CC(C)(C)OC(=O)NCc1ccccc1/C=C/S(=O)(=O)NC1CCCC1	.	-3.5	.	.	.	-6.6	.	.
CCOC(=O)c1sc(SC)c2c1CCCC2=O	0.2	9.3*	-4.7	8.3	0.8	14.8	-5.2	-0.4
SMILES	aDG glyco act	ADAM17 inh	Lipid droplet	V-ATPase pHluor	MPTP block	ADAM10 inh	ADAM10 ctr	ADAM17 confirm
CC(=O)C1CCC2C3CCC4=CC(=O)CCC4(C)C3C(O)CC12C (stereo unspecified)	-0.2	-0.5	.	.	0.7	9.8	.	.
CCOC(=O)c1c(C)nc2ccccc2c1-c1ccccc1	0.0	3.2	2.9	2.9	1.1	11.2	.	.
CCN(Cc1cn(CC2CCCCC2)nn1)S(=O)(=O)c1ccccc1Br	.	1.0	.	.	.	4.8	.	.
CCOc1c(OC(C)=O)ccc(/C=C/c2ccc3cccc(OC)c3n2)c1[N+](=O)[O-]	1.5	9.0*	-4.9	2.6	2.7	16.1	24.1*	16.0*
O=C(COc1cccc2ccccc12)Nc1cc(Cl)ccc1C(=O)O	0.0	13.0*	0.1	2.2	5.3	4.2	7.0	5.9
CC(=O)OCCCN1CCC2(CCC(c3ccccc3)CC2)C1=O (stereo unspecified)	.	1.5	.	.	.	-1.0	.	.
CC(=O)N1CCCN(S(=O)(=O)c2ccc3c(c2)n(C)c(=O)c(=O)n3C)CC1	.	-8.4	.	.	.	-21.0	.	.
Cc1ccc(OC(=O)c2ccc(S(=O)(=O)N(C)C)cc2)c(-n2nc3ccccc3n2)c1	-0.3	9.1*	.	1.8	0.9	7.9	32.0*	16.5*
CC(=O)c1ccc(N2CCN(S(=O)(=O)c3ccc4c(c3)CC(C)N4C(C)=O)CC2)cc1 (stereo unspecified)	3.5	-12.7	-2.1	-2.4	11.4	-63.3	.	.
COc1ccc(OCC(O)CN2CCC(CN3C(=O)c4cccc5cccc(c45)C3=O)CC2)cc1 (stereo unspecified)	1.1	-71.4	.	4.7	18.7	-236.0	.	.
C=CCN1C(=O)[C@@H](CC(=O)N2CCSCC2)[C@]2(C(=O)OC)CCCCC=C12	.	1.6	.	.	.	-12.5	.	.
